The source made the active and inactive calls. The calls are words filed in the database; no cut-off is given here.

Experiment [1] addresses T1, Adrenergic receptor alpha-1 (Rattus norvegicus) (UniProt P15823+P23944+P43140). Kind of experiment: Ratio of presynaptic antagonist potency to postsynaptic antagonist potency. The experiment is classed as functional.
In experiment [2] the target is T1, Adrenergic receptor alpha-1 (Rattus norvegicus). The experiment can be described thus: In vitro postsynaptic agonist potency at alpha-1 adrenergic receptor in rat anococcygeus muscle relative to phenylephrine. The experiment is classed as functional, tissue-based.
For experiment [3], the target named is T2, Adrenergic receptor alpha-2 (Rattus norvegicus, UniProt P22086+P19328+P22909).
T2 sequence (P22086 whole entry): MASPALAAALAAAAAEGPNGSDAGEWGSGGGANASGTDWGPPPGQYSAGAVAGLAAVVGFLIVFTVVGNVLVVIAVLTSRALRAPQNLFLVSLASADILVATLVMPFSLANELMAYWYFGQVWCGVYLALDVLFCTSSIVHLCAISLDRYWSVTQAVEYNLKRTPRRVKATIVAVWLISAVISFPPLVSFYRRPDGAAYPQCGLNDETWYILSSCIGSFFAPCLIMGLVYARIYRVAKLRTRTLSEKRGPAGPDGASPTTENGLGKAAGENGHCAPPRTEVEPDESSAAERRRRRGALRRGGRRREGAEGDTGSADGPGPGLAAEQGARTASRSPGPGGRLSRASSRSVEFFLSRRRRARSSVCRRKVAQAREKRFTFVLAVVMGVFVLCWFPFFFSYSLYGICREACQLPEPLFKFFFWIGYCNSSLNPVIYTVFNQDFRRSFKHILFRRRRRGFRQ
T2 sequence (P19328 whole entry): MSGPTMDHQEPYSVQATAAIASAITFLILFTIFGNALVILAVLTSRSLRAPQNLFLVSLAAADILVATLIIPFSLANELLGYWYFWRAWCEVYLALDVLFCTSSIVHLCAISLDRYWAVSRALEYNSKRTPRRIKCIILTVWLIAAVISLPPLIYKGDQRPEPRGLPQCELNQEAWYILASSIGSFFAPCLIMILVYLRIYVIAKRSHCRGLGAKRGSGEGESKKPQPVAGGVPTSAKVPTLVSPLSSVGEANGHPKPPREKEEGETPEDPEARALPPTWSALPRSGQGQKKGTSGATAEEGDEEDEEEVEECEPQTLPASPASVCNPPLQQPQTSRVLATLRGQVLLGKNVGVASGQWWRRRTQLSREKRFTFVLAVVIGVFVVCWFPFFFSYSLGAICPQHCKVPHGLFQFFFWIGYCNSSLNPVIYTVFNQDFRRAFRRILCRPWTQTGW
T2 sequence (P22909 whole entry): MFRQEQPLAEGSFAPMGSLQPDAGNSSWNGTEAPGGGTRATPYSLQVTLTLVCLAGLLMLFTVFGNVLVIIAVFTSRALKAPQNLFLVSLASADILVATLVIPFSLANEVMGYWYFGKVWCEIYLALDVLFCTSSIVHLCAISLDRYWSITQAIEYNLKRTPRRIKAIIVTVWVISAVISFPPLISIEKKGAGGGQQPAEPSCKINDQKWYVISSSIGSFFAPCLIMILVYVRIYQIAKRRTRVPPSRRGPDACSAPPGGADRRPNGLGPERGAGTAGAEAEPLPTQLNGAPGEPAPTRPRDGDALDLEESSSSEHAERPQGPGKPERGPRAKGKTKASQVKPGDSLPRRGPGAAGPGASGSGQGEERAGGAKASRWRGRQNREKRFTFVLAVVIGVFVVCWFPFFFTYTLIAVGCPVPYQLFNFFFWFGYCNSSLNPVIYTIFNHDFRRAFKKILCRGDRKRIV
Kind of experiment: Alpha-2 adrenergic receptor pA2 value against clonidine in vitro experiment in rat vas deferens. The experiment is classed as tissue-based. In outline:
(§1)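 pA2 was obtained by Arunlakshana–Schild analysis at postsynaptic α1 (anococcygeus) or presynaptic α2 (vas deferens) sites. Values are mean ± SEM of at least six experiments.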

The target in experiment [4] is T3, Adrenergic receptor alpha-1 (Rattus norvegicus, UniProt P15823+P23944+P43140).
T3 sequence (P15823 whole entry): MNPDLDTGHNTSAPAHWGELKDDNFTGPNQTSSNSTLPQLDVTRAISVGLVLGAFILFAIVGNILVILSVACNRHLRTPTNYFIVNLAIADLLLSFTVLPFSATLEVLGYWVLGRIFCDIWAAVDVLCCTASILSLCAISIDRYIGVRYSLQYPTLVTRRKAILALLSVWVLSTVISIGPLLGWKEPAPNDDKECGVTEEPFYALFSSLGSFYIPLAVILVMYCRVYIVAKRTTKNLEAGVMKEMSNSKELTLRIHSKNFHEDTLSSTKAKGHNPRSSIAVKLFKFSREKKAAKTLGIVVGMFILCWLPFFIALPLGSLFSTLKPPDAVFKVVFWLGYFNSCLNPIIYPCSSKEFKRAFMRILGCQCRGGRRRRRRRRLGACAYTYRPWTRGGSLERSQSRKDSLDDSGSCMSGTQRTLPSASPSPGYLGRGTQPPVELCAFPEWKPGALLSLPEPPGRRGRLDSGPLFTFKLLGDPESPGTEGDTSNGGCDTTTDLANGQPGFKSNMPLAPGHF
T3 sequence (P23944 whole entry): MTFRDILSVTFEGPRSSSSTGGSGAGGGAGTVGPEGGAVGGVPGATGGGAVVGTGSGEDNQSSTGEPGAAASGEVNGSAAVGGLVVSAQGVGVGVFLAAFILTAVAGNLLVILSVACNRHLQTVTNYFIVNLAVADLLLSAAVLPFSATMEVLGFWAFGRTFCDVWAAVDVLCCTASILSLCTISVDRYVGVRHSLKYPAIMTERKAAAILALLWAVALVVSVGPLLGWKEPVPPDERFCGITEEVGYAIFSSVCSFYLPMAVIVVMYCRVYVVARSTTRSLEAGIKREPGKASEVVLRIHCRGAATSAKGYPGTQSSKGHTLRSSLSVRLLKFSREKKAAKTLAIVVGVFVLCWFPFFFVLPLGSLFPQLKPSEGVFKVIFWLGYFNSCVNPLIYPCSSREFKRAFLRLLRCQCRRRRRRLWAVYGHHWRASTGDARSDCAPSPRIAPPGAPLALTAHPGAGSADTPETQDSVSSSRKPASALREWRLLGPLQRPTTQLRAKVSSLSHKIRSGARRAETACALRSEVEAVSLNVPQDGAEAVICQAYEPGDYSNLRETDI
T3 sequence (P43140 whole entry): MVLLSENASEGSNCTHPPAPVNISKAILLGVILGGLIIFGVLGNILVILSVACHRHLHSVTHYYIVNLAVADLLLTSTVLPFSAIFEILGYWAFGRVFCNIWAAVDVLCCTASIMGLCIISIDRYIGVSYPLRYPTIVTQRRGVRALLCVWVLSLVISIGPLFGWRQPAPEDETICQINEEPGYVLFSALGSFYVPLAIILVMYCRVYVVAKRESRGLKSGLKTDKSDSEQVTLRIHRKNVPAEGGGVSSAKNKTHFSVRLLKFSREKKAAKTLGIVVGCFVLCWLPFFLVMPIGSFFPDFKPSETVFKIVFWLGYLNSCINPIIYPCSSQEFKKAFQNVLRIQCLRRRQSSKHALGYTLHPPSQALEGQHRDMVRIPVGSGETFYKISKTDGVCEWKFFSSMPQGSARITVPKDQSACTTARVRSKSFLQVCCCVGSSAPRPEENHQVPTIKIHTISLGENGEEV
The experiment can be described thus: Alpha-1-adrenoceptor pA2 value against norepinephrine in vitro experiment in rat anococcygeus. In outline:
as §1

Experiment [5] is described as follows: Ratio of pA2 value against alpha2 to alpha-1 adrenoceptor. An outline of the steps: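 α2/α1 selectivity was taken as the antilog of the difference between the pA2 values at α2- and α1-adrenoreceptors.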
Experiment [6] concerns the target T4, Adrenergic receptor alpha-2 (Rattus norvegicus) (UniProt P22086+P19328+P22909). Kind of experiment: In vitro presynaptic agonist potency at alpha-2 adrenergic receptor in rat or mouse vas deferens relative to clonidine; IA means inactive. The experiment is classed as functional, tissue-based. In outline: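 Field-stimulated rat or mouse vas deferens (Krebs, 30 °C, 95% O2/5% CO2, 3-ms pulses at 0.1 Hz) with isometric twitch recording. […] Standard dose-response curves were run before and after the analogue's curve.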

Experiment [7] addresses T4, Adrenergic receptor alpha-2 (Rattus norvegicus). The experiment can be described thus: In vitro presynaptic antagonist potency at alpha-2 adrenergic receptor in rat or mouse vas deferens relative to compound 5 (RX781094). It is filed as functional, tissue-based. In outline: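 Prostatic halves of rat vas deferens (male Sprague–Dawley rats, 200–250 g; Krebs, 30 °C, 95% O2/5% CO2; 3-ms, 40 V, 0.1 Hz field pulses) or mouse vas deferens (Mg-free Krebs, 30 °C; 3-ms pulses, 0.1 Hz, 100–140 V) were used, with isometric twitch recording. […] The concentration giving 50% reversal was compared with the RX781094 standard in the same tissue.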

Experiment [8] addresses T1, Adrenergic receptor alpha-1 (Rattus norvegicus). Kind of experiment: In vitro postsynaptic antagonist potency at alpha-1-adrenoceptor in rat anococcygeus relative to compound 5 (RX781094). The experiment is classed as functional.

Take `Cc1ccc2c(c1)OC(C1=NCCN1)CO2` (stereo not drawn): the Selectivity in experiment [1] was determined as 0.14; in experiment [5], 17. This compound also displayed an Agonist potency in experiment [2] of 0.004. Besides, the pA2 (usually the negative logarithm of the molar antagonist concentration that doubles the agonist concentration needed for the same response) in experiment [3] is on record as 7.1; in experiment [4], 5.87. Further, the Agonist potency result in experiment [6] is “inactive”. Also, the Antagonist potency in experiment [7] was determined as 0.08; in experiment [8], 0.8.

Values taken from ChEMBL document CHEMBL1122229, “alpha-adrenoreceptor reagents. 1. Synthesis of some 1,4-benzodioxans as selective presynaptic alpha 2-adrenoreceptor antagonists and potential antidepressants” (J Med Chem, 1983).
